# Tested on: not listed separately
# Test: Distribution coefficient between 1-octanol and phosphate buffer, logD of the compound after 24 hrs by shake flask assay
# Format: physicochemical
# Conditions: 1-octanol/phosphate buffer
# Method in brief: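 CAMDIS high-throughput shake-flask method. PVDF membranes impregnated with 1-octanol are dipped in 25 mM phosphate buffer, pH 7.4, containing the compound, then shaken 24 h at 23 °C. Remaining aqueous concentration measured by LC/MS. logD calculated from the aqueous concentration with and without octanol impregnation, and the phase ratio.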
row,logD at 24 h,SMILES
1,3.4,Cc1cc(N2CC3CCC(C2)C3Nc2nc3n(n2)CCCC[C@H]3c2ccc(F)c(F)c2F)ncn1 (some centres undefined)
2,> 4,Cc1nnc(C23CCC(Nc4nc(Cc5ccc(Cl)cc5)cc(C(C)(C)O)n4)(CC2)CC3)o1
3,3.6,Cc1nnc(N2CC3CCC(C2)C3Nc2nc(Oc3cccc(Cl)c3)n(C(C)C)n2)o1 (centres undefined)
4,4,Cc1nnc(N2CC3CCC(C2)C3Nc2nc(Cc3ccc(Cl)cc3)cc(C(C)(C)O)n2)o1 (centres undefined)
5,3.8,Cc1cc(C23CC(Nc4nc5n(n4)CCCC[C@H]5c4ccc(F)c(F)c4F)(C2)C3)ncn1
6,> 4,Cc1nnc(-c2ccc(Nc3nc(Cc4ccc(Cl)cc4)cc(C(C)(C)O)n3)cc2)o1
7,2.7,Cc1nnc(N2CC3CCC(C2)C3Nc2nc3n(n2)CCCN3c2cccc(Cl)c2)o1 (centres undefined)
8,4.1,Cc1nnc(C23CCC(Nc4nc(Oc5cccc(Cl)c5)n(C(C)C)n4)(CC2)CC3)o1
9,4.1,Cc1nnc(C23CC(Nc4nc(Oc5cccc(Cl)c5)n(C(C)C)n4)(C2)C3)o1
10,> 4,Cc1nnc(-c2ccc(Nc3nc(Oc4cccc(Cl)c4)n(C(C)C)n3)cc2)o1
11,2.4,Cc1nnc(C23CC(Nc4nc5n(n4)CCCN5c4cccc(Cl)c4)(C2)C3)o1
12,3.1,Cc1nnc(C23CCC(Nc4nc5n(n4)CCCN5c4cccc(Cl)c4)(CC2)CC3)o1
13,2.8,Cc1nnc(C23CC(Nc4nc5n(n4)CCCN5c4ccc(OC(F)(F)F)cc4)(C2)C3)o1
14,3.5,Cc1nnc(N2CC3CCC(C2)C3Nc2nc3n(n2)CCCN3c2ccc(OC(F)(F)F)cc2)o1 (centres undefined)
15,4,Cc1nnc(C23CC(Nc4nc(Cc5ccc(Cl)cc5)cc(C(C)(C)O)n4)(C2)C3)o1
16,> 4,Cc1nnc(-c2ccc(Nc3nc4n(n3)CCCN4c3ccc(OC(F)(F)F)cc3)cc2)o1
17,3.2,Cc1nnc(-c2ccc(Nc3nc4n(n3)CCCN4c3cccc(Cl)c3)cc2)o1
18,3.7,Cc1nnc(C23CCC(Nc4nc5n(n4)CCCN5c4ccc(OC(F)(F)F)cc4)(CC2)CC3)o1

# Molecular target: Gamma-secretase
# Test: Modulatory activity of gamma secretase in human H4 cells overexpressing human APP695 K595N/M596L mutant assessed as decrease in amyloidbeta42 levels at 24 hrs by Alphalisa method
# Format: cell-based
# Conditions: not given
# Method in brief: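 H4 neuroglioma cells stably expressing APP695 Swedish mutant, in IMDM with 10% FCS and […] hygromycin B, at 37 °C, 5% CO2. Compounds added 3-4 h after plating and incubated 24 h, typically 4 µM down to 0.0013 µM in half-log steps (8 points), final Me2SO 0.4%. Secreted Aβ in supernatant quantified by AlphaLisa (3 h antibody mix, then donor beads 30 min, RT). IC50 by nonlinear regression.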
row,IC50 [nM],SMILES
1,17,Cc1cc(N2CC3CCC(C2)C3Nc2nc3n(n2)CCCC[C@H]3c2ccc(F)c(F)c2F)ncn1 (some centres undefined)
2,146,Cc1nnc(C23CCC(Nc4nc(Cc5ccc(Cl)cc5)cc(C(C)(C)O)n4)(CC2)CC3)o1
3,42,Cc1nnc(N2CC3CCC(C2)C3Nc2nc(Oc3cccc(Cl)c3)n(C(C)C)n2)o1 (centres undefined)
4,38,Cc1nnc(N2CC3CCC(C2)C3Nc2nc(Cc3ccc(Cl)cc3)cc(C(C)(C)O)n2)o1 (centres undefined)
5,11,Cc1cc(C23CC(Nc4nc5n(n4)CCCC[C@H]5c4ccc(F)c(F)c4F)(C2)C3)ncn1
6,478,Cc1nnc(-c2ccc(Nc3nc(Cc4ccc(Cl)cc4)cc(C(C)(C)O)n3)cc2)o1
7,34,Cc1nnc(N2CC3CCC(C2)C3Nc2nc3n(n2)CCCN3c2cccc(Cl)c2)o1 (centres undefined)
8,118,Cc1nnc(C23CCC(Nc4nc(Oc5cccc(Cl)c5)n(C(C)C)n4)(CC2)CC3)o1
9,214,Cc1nnc(C23CC(Nc4nc(Oc5cccc(Cl)c5)n(C(C)C)n4)(C2)C3)o1
10,510,Cc1nnc(-c2ccc(Nc3nc(Oc4cccc(Cl)c4)n(C(C)C)n3)cc2)o1
11,777,Cc1nnc(C23CC(Nc4nc5n(n4)CCCN5c4cccc(Cl)c4)(C2)C3)o1
12,114,Cc1nnc(C23CCC(Nc4nc5n(n4)CCCN5c4cccc(Cl)c4)(CC2)CC3)o1
13,587,Cc1nnc(C23CC(Nc4nc5n(n4)CCCN5c4ccc(OC(F)(F)F)cc4)(C2)C3)o1
14,46,Cc1nnc(N2CC3CCC(C2)C3Nc2nc3n(n2)CCCN3c2ccc(OC(F)(F)F)cc2)o1 (centres undefined)
15,520,Cc1nnc(C23CC(Nc4nc(Cc5ccc(Cl)cc5)cc(C(C)(C)O)n4)(C2)C3)o1
16,227,Cc1nnc(-c2ccc(Nc3nc4n(n3)CCCN4c3ccc(OC(F)(F)F)cc3)cc2)o1
17,95,Cc1nnc(-c2ccc(Nc3nc4n(n3)CCCN4c3cccc(Cl)c3)cc2)o1
18,21,Cc1nnc(C23CCC(Nc4nc5n(n4)CCCN5c4ccc(OC(F)(F)F)cc4)(CC2)CC3)o1

# Tested on: not listed separately
# Test: Solubility of compound in PBS buffer at pH 6.5 incubated for over night by HPLC-UV based LYSA assay
# Format: physicochemical
# Conditions: not given
# Method in brief: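 Duplicate samples from 10 mM DMSO stocks. DMSO evaporated, residue dissolved in 0.05 M phosphate buffer, pH 6.5, stirred 1 h, shaken 2 h, left overnight, then filtered. Filtrate and its 1/10 dilution measured by direct UV or HPLC-UV against a four-point calibration curve.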
row,solubility at 12 h [µg/mL],SMILES
1,7,Cc1cc(N2CC3CCC(C2)C3Nc2nc3n(n2)CCCC[C@H]3c2ccc(F)c(F)c2F)ncn1 (some centres undefined)
2,< 0.1,Cc1nnc(C23CCC(Nc4nc(Cc5ccc(Cl)cc5)cc(C(C)(C)O)n4)(CC2)CC3)o1
3,104,Cc1nnc(N2CC3CCC(C2)C3Nc2nc(Oc3cccc(Cl)c3)n(C(C)C)n2)o1 (centres undefined)
4,18,Cc1nnc(N2CC3CCC(C2)C3Nc2nc(Cc3ccc(Cl)cc3)cc(C(C)(C)O)n2)o1 (centres undefined)
5,1,Cc1cc(C23CC(Nc4nc5n(n4)CCCC[C@H]5c4ccc(F)c(F)c4F)(C2)C3)ncn1
6,< 0.1,Cc1nnc(-c2ccc(Nc3nc(Cc4ccc(Cl)cc4)cc(C(C)(C)O)n3)cc2)o1
7,233,Cc1nnc(N2CC3CCC(C2)C3Nc2nc3n(n2)CCCN3c2cccc(Cl)c2)o1 (centres undefined)
8,15,Cc1nnc(C23CCC(Nc4nc(Oc5cccc(Cl)c5)n(C(C)C)n4)(CC2)CC3)o1
9,88,Cc1nnc(C23CC(Nc4nc(Oc5cccc(Cl)c5)n(C(C)C)n4)(C2)C3)o1
10,< 0.1,Cc1nnc(-c2ccc(Nc3nc(Oc4cccc(Cl)c4)n(C(C)C)n3)cc2)o1
11,167,Cc1nnc(C23CC(Nc4nc5n(n4)CCCN5c4cccc(Cl)c4)(C2)C3)o1
12,132,Cc1nnc(C23CCC(Nc4nc5n(n4)CCCN5c4cccc(Cl)c4)(CC2)CC3)o1
13,3.2,Cc1nnc(C23CC(Nc4nc5n(n4)CCCN5c4ccc(OC(F)(F)F)cc4)(C2)C3)o1
14,106,Cc1nnc(N2CC3CCC(C2)C3Nc2nc3n(n2)CCCN3c2ccc(OC(F)(F)F)cc2)o1 (centres undefined)
15,11,Cc1nnc(C23CC(Nc4nc(Cc5ccc(Cl)cc5)cc(C(C)(C)O)n4)(C2)C3)o1
16,< 0.1,Cc1nnc(-c2ccc(Nc3nc4n(n3)CCCN4c3ccc(OC(F)(F)F)cc3)cc2)o1
17,< 0.1,Cc1nnc(-c2ccc(Nc3nc4n(n3)CCCN4c3cccc(Cl)c3)cc2)o1
18,0.4,Cc1nnc(C23CCC(Nc4nc5n(n4)CCCN5c4ccc(OC(F)(F)F)cc4)(CC2)CC3)o1

# Source: ChEMBL document CHEMBL4732036, “Phenyl bioisosteres in medicinal chemistry: discovery of novel gamma-secretase modulators as a potential treatment for Alzheimer''s disease” (RSC Med Chem, 2021)
